Screening results from PubChem.
The entries come from a sample that favours hits as a whole.
CHOP inhibitor = CHOP inhibition in unfolded protein response; CHO-K1 CHOP-promoter luciferase, tunicamycin-induced, 15-18 h; inhibition, % at 10 µM; 220,000 compounds, 3.8% hits; AID 2732;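 active = compounds that reduced the stress-induced luciferase reporter signal by more than about 70% of percent inhibition, limit read from the data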
CHOP UPR activ = apoptotic UPR (CHOP) activation. CHO-CHOP luciferase reporter, luminescence; percent of tunicamycin response over DMSO baseline. activation, % at 10 µM. 330,000 compounds, 0.34% hits. AID 449763;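 active = at 10 µM dose, activation of 40% or more, normalized to positive control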
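System: CHO CHOP reporter cells. Amount: 500 cells per well. Buffer or medium: F12 medium, 10% FBS. Compound dosing: one dose, 10 µM in 0.5% DMSO. Incubation: 6 h compound exposure at 37 °C after overnight seeding. Technique: Steady-Glo luciferase luminescence. Benchmarks: tunicamycin and DMSO controls.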
Bfl-1 A1 inh = inhibitors of the anti-apoptotic protein A1, read as caspase activation | 330,000 compounds, 0.066% hits | MEF A1-2A-BIM cells, Caspase-Glo 3/7 luminescence, 3 h; percent of clofoctol response, vehicle zero | caspase activation, % (concentration not given with the values);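 active = over half of replicate activation scores above 10%, or exactly half above 10 with the replicate mean above 10; inconclusive = replicate mean below 10 yet half the replicates above 10; inactive = over half of replicates below 10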
XBP1 UPR activ = activators of adaptive arm of unfolded protein response (XBP1); activation, % at 20 µM; CHO-XBP1 luciferase reporter, IRE1-XBP1 UPR activation, luminescence; percent of tunicamycin response, DMSO as zero; 330,000 compounds, 0.33% hits;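 active = versus positive control, 20 µM dose yields 30% or more activation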
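Test system: CHO-XBP1 luciferase reporter cells | Buffer or medium: Serum-containing F12 medium, 10% FBS | Schedule: 6 h compound exposure at 37 °C, 5% CO2 | Detection: Steady-Glo luciferase glow luminescence, 10 min after reagent addition | Read-out basis: Activation, % of tunicamycin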
Hits are given with their value; – = inactive; ? = inconclusive; · = not tested or not shown.

SMILES | CHOP inhibitor | CHOP UPR activ | Bfl-1 A1 inh | XBP1 UPR activ
Cc1ccc(S(=O)(=O)N(OCc2ccccc2)C(C)C(=O)O)cc1 (stereo not drawn) | · | – | – | –
CC(=O)c1sc(N/N=C\c2cccc(Br)c2)nc1C | 81 | – | – | –
CCN(CC)c1ccc2cc(NC(=O)CCC(=O)O)c(=O)oc2c1 | 88 | – | – | –
O=C(/C=C/c1ccccc1)c1ccccc1 | – | – | – | –
O=C(/C=C/c1ccccc1)N1c2ccccc2Sc2ccc(C(F)(F)F)cc21 | 70 | – | – | –
CCCCCc1cc(O)c2c(C)cc(=O)oc2c1 | 72 | – | – | –
CCOc1ccc(C2NCCc3cc(OC)c(OC)cc32)cc1OC (stereo not drawn) | · | – | – | –
COc1ccc(CN(CC(O)COCc2ccccc2)S(=O)(=O)c2ccccc2Br)cc1OC (stereo not drawn) | · | – | · | –
COc1ccccc1CNC(=O)CCCNC(=O)c1ccc(Cl)cc1 | · | – | – | –
COc1ccc(N(CC(=O)NCCc2ccc(OC)c(OC)c2)S(=O)(=O)c2c(C)noc2C)cc1 | · | – | – | –
COCCn1c(SCC(=O)Nc2ccccc2C)nc2c(oc3ccccc32)c1=O | 79 | – | – | –
COC(=O)c1c(C)n(-c2ccc(OC)cc2)c2ccc(O)cc12 | 74 | – | – | –
CCCCC(=O)Nc1ccc(C(N)=O)cc1 | – | – | – | –
Fc1nc(F)c(F)c(NCCCNc2c(F)c(F)nc(F)c2F)c1F | 88 | – | – | –
Cc1cc(Br)ccc1OCC(=O)N(Cc1nc(-c2ccccc2)no1)C(C)C | 94.8 | – | – | –
Cc1ccc(C)c(-n2nnnc2SCC(=O)NCCC2=CCCCC2)c1 | 86 | – | · | –
COc1ccc(-c2cc(C(=O)OCC(=O)Nc3cc(C)on3)c3ccccc3n2)cc1OC | 88 | – | – | –
Cc1ccc(Nc2nnc(SCC(=O)Nc3ncc(C(F)(F)F)cc3Cl)s2)cc1 | 74 | – | – | –
CC(C)N(C(=O)[C@H]1C[C@H](CC(=O)NCCCn2ccnc2)C(=O)N2CCc3c([nH]c4cc(CCC(=O)N(C)C)ccc34)[C@]12C)C(C)C | · | – | · | –
Cc1ccc(C)c(N2CCN(C(=O)c3csc4ccccc34)CC2)c1 | 80 | – | – | –
CCN(CC)c1ccc2cc(C(C)=O)c(=O)oc2c1 | – | – | – | –
O=C1Nc2ccccc2OC1CC(=O)N1CCN(c2cccc(C(F)(F)F)c2)CC1 (stereo not drawn) | 86 | – | – | –
CCc1ccc(NC(=O)CCC(=O)Nc2nnc(C(F)(F)F)s2)cc1 | · | – | – | –
Cc1ccc(OCCN2CCN(CC(O)Cn3c4ccccc4c4ccccc43)CC2)cc1 (stereo not drawn) | 96 | – | – | –
NC(=O)C1(N2CCCCC2)CCN(CC(=O)Nc2cc(Cl)ccc2Cl)CC1 | 76 | – | · | –
SMILES | CHOP inhibitor | CHOP UPR activ | Bfl-1 A1 inh | XBP1 UPR activ
CC(C)(C)c1ccc(S(=O)(=O)NCc2ccccn2)cc1 | · | – | – | –
Cc1cccc(C(=O)OCC(=O)NC(=O)NCc2ccccc2)c1 | · | – | – | –
COc1ccc(-n2nc3c(c2NC(=O)C(C)Cl)CSC3)cc1 (stereo not drawn) | · | – | – | –
O=C(CSc1ncccc1C(=O)O)NC1CCCCC1 | · | – | 5.5 | –
CCC(=O)N1CCN(c2cc(C)ccc2C)CC1 | – | – | – | –
CC(C)Oc1ccc(/C=N/NC(=O)C2CCCN2S(=O)(=O)c2ccc(Cl)cc2)cc1 (stereo not drawn) | 79 | – | – | –
OCCN(CC(O)Cn1ccc2ccccc21)CC(O)Cn1ccc2ccccc21 (stereo not drawn) | – | – | – | –
Cc1ccc2c(c1)N(CC(=O)NCC(C)c1ccccc1)C(=O)c1cccnc1O2 (stereo not drawn) | · | – | – | –
CC(C)(C)OC(=O)NN1CC(=O)N2Cc3ccccc3C[C@@H]2C1=O | · | – | ? | –
Clc1ccc(CSc2nnc(-c3c[nH]c4ccccc34)o2)cc1 | – | – | – | –
